Source: ChEMBL document CHEMBL4680091, “Discovery of Novel Spiro[3H-indole-3,2'-pyrrolidin]-2(1H)-one Compounds as Chemically Stable and Orally Active Inhibitors of the MDM2-p53 Interaction” (J Med Chem, 2016)
pIC50: −log10 of the molar value.

How the values were obtained:
SJSA-1 = assay: Antiproliferative activity against human SJSA-1 cells expression wild type p53 incubated for 3 days by Alamar Blue dye based assay; assay type: functional, cell-based; settings: SJSA-1, 72 h
SK-OV-3 = assay: Antiproliferative activity against human SK-OV-3 cells expression p53 mutant incubated for 3 days by Alamar Blue dye based assay; assay type: functional, cell-based; settings: SK-OV-3, 72 h
Procedure, shortened: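 p53-mutant SK-OV-3 cells were used in a growth/proliferation assay, with compounds tested up to 25 μM.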

[1] = molecular target: Tumour suppressor p53/oncoprotein Mdm2 (Homo sapiens, UniProt Q00987); assay: Inhibition of GST-tagged MDM2 (amino acids 17 to 111 residues)/p53 (unknown origin) interaction incubated for 15 mins by; assay type: protein assay
Tumour suppressor p53/oncoprotein Mdm2, sequence (P04637 whole entry, the tested form may be a part): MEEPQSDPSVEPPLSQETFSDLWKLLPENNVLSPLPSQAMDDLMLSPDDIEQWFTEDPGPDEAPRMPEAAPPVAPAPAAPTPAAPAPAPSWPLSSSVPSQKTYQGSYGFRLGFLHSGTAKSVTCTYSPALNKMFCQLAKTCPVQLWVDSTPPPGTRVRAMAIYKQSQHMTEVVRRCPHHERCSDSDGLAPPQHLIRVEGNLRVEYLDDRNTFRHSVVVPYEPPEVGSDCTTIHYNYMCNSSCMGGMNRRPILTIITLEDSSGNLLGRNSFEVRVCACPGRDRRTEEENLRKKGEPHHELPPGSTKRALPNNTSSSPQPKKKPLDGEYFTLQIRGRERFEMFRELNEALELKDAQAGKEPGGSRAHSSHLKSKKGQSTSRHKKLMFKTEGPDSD
Tumour suppressor p53/oncoprotein Mdm2, sequence (Q00987 whole entry, the tested form may be a part): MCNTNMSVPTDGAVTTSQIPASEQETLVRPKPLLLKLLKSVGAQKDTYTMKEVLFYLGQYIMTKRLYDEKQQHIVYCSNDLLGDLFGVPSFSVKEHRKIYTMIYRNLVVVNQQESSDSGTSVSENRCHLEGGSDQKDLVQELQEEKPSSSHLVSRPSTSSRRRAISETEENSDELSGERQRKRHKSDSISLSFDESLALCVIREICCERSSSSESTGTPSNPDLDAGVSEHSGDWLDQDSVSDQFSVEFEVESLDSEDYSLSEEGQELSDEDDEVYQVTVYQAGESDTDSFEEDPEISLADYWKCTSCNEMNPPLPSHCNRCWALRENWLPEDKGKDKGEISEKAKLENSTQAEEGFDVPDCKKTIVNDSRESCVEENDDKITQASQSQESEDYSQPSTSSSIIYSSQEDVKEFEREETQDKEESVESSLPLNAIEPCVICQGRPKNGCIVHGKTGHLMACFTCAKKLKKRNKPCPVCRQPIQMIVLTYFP

Row | pIC50 (SJSA-1) | pIC50 (SK-OV-3) | pIC50 [1] | SMILES
1 | 6.54 | < 4.60 |  | CCOc1cccc(CN2[C@H]3CCN(CC(=O)O)[C@H]3[C@H](c3cccc(Cl)c3F)[C@]23C(=O)Nc2cc(Cl)ccc23)c1
2 |  |  | 5.26 | O=C1Nc2cc(Cl)ccc2[C@]12N[C@@H](Cn1cncn1)[C@@H]([N+](=O)[O-])[C@@H]2c1cccc(Cl)c1 (racemic)
3 |  |  | 4.51 | O=C1Nc2cc(Cl)ccc2[C@]12N[C@@H](CO)[C@@H]([N+](=O)[O-])[C@@H]2c1cccc(Cl)c1 (racemic)
4 |  |  | 4.74 | NC(=O)c1cccc(C[C@@H]2N[C@@]3(C(=O)Nc4cc(Cl)ccc43)[C@@H](c3cccc(Cl)c3)[C@@H]2[N+](=O)[O-])c1 (racemic)
5 |  |  | 4.80 | O=C(O)CC[C@@H]1N[C@@]2(C(=O)Nc3cc(Cl)ccc32)[C@@H](c2cccc(Cl)c2)[C@@H]1[N+](=O)[O-] (racemic)
6 |  |  | 7.47 | CCOc1cccc(CN2[C@@H](C)[C@@H](N)[C@H](c3cccc(Cl)c3F)[C@]23C(=O)Nc2cc(Cl)ccc23)c1
7 |  |  | 7.09 | COC(=O)c1ccc([C@H]2C[C@H]3[C@@H](N2)[C@H](c2cccc(Cl)c2F)[C@]2(C(=O)Nc4cc(Cl)ccc42)N3CC2CC2)cc1
8 |  |  | 4.40 | C[C@@H]1N[C@@]2(C(=O)Nc3cc(Cl)ccc32)[C@@H](c2cccc(Cl)c2)[C@@H]1[N+](=O)[O-] (racemic)

The next lines start with the molecule.

Row | SMILES | pIC50 (SJSA-1) | pIC50 (SK-OV-3) | pIC50 [1]
9 | CC(C)CCN1[C@@H](Cn2cncn2)[C@@H](N)[C@H](c2cccc(Cl)c2)[C@]12C(=O)Nc1cc(Cl)ccc12 (racemic) |  |  | 5.69
10 | C[C@@H]1N[C@@]2(C(=O)Nc3cc(Cl)ccc32)[C@@H](c2cccc(Cl)c2)[C@@H]1N (racemic) |  |  | 4.13
11 | O=C1Nc2cc(Cl)ccc2[C@]12CNC[C@@H]2c1cccc(Cl)c1 (racemic) |  |  | 4.44
12 | CC(C)CN1C[C@@H](N)[C@H](c2cccc(Cl)c2)[C@]12C(=O)Nc1cc(Cl)ccc12 |  |  | 6.03
13 | O=C1Nc2cc(Cl)ccc2[C@]12N[C@@H](Cc1c[nH]cn1)[C@@H]([N+](=O)[O-])[C@@H]2c1cccc(Cl)c1 (racemic) |  |  | 4.82
14 | O=C1Nc2cc(Cl)ccc2[C@]12N[C@@H](Cc1ccccc1)[C@@H]([N+](=O)[O-])[C@@H]2c1cccc(Cl)c1 (racemic) |  |  | 4.81
15 | O=C1Nc2cc(Cl)ccc2[C@@]12[C@@H](c1cccc(Cl)c1F)[C@@H]1NCC[C@@H]1N2CC1CC1 | 5.58 | < 4.60 | 6.86
16 | O=C(O)CN1CC[C@H]2[C@@H]1[C@H](c1cccc(Cl)c1F)[C@]1(C(=O)Nc3cc(Cl)ccc31)N2CC1CC1 (racemic) |  |  | 7.41
